Measurements taken from ChEMBL document CHEMBL4184306 (Bioorg Med Chem Lett, 2018).
In brackets after ≈: the same amount, converted by molar mass.

Key:
[1] = test system: OVCAR-8; assay: Growth inhibition of human OVCAR8 cells after 72 hrs by SRB assay; type: functional, cell-based; conditions: OVCAR-8, 72 h
[2] = test system: A2780; assay: Growth inhibition of human A2780 cells after 72 hrs by SRB assay; type: functional, cell-based; conditions: A2780, 72 h
[3] = Growth inhibition of human A2780cis cells after 72 hrs by SRB assay; type: functional, cell-based
[4] = Growth inhibition of SV-40 immortalized human ovarian epithelial cells after 72 hrs by SRB assay
[5] = test system: Plasmodium falciparum; assay: Antiplasmodial activity against Plasmodium falciparum Dd2 by SYBR Green I fluorescence assay; type: functional, organism-based
[6] = test system: A2780 (human); assay: Selectivity index, ratio of IC50 for SV-40 immortalized human ovarian epithelial cells to IC50 for human A2780 cells
[7] = Aqueous solubility of the compound in phosphate buffer at pH 7.4 measured after 24 hrs by HPLC method; type: physicochemical
How it was run: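 Measured in phosphate buffer at pH 7.4 and 37 °C, with the dissolved compound quantified by high-performance liquid chromatography.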

[8] = Growth inhibition of SV-40 immortalized human ovarian epithelial cells after 48 hrs by MTT assay
[9] = test system: Plasmodium falciparum; assay: Antiplasmodial activity against chloroquine sensitive Plasmodium falciparum FCR-3/Gambia assessed as [3H]hypoxanthine incorporation after 72 hrs; type: functional, organism-based
[10] = test system: A2780; assay: Growth inhibition of human A2780 cells after 48 hrs by MTT assay; type: functional, cell-based; conditions: A2780, 48 h
[11] = Growth inhibition of human A2780cis cells after 72 hrs by MTT assay; type: functional, cell-based
[12] = test system: Plasmodium falciparum; assay: Antiplasmodial activity against chloroquine and artemisinin sensitive Plasmodium falciparum FCR-3/Gambia after 72 hrs; type: functional, organism-based

Row | SMILES | IC50 [1] [µM] | IC50 [2] [µM] | IC50 [5] [µM] | solubility at 24 h [7] [µg/mL] | IC50 [9] [µM] | IC50 [10] [µM] | IC50 [3] [µM] | IC50 [4] [µM] | selectivity ratio [6] | IC50 [8] [µM] | IC50 [11] [µM] | IC50 [12] [µM]
1 | CC(=O)O[C@H]1C(=O)[C@@]2(C)[C@H]([C@H](OC(=O)c3ccccc3)[C@]3(O)C[C@H](OC(=O)[C@H](O)[C@@H](NC(=O)c4ccccc4)c4ccccc4)C(C)=C1C3(C)C)[C@]1(OC(C)=O)CO[C@@H]1C[C@@H]2O [PACLITAXEL] | 0.01 | 0.009 | – | – | 0.003 to 0.006 | 0.05 | – | – | – | 0.03 | 0.003 to 0.004 | –
2 | Cc1c(O)c(Br)c(C(C)C)c(O)c1Br | 11.6 | 3.4 | 25.6 | – | – | – | 4.8 | 11 | 3.2 | – | – | –
3 | CC(C)(C)C1=CC(=O)C(C(C)(C)C)=CC1=O | 51.2 | 34 | 4.2 | – | – | – | 42.5 | 117 | – | – | – | –
4 | CC(C)(C)CC(C)(C)C1=CC(=O)C(C(C)(C)CC(C)(C)C)=CC1=O | 56.5 | 44.2 | 116 | – | – | – | 51.8 | > 200 | > 4.6 | – | – | –
5 | CC1=CC(=O)C=CC1=O [Cresoquinone] | 13.4 | 12.1 | – | – | – | – | 11.8 | 6 | < 1 | – | – | –
6 | Cc1cc(O)ccc1O [METHYLHYDROQUINONE] | 6.2 | 5.7 | 134 | – | – | – | 4.7 | 6.3 | – | – | – | –
7 | CC(C)(C)C1=CC(=O)C=CC1=O | 10 | 5.7 | 15.6 | – | – | – | 4.9 | 10.3 | 1.8 | – | – | –
8 | CC1=CC(=O)C(Nc2ccc(F)cc2)=CC1=O | 32 | 15 | 100 | – | – | – | 21.8 | 20.2 | 1.3 | – | – | –
9 | Cc1cc(O)c(C(C)C)cc1O | 8.9 | 3.1 | 15.9 | – | – | – | 9.8 | 14 | 4.5 | – | – | –
10 | Cc1cc(O)c(C(C)(C)C)cc1O | 12.2 | 6.4 | 17.9 | – | – | – | 11.5 | 85.6 | 13.4 | – | – | –
11 | CC(C)(C)C1=CC(=O)C=C(C(C)(C)C)C1=O | 37.4 | 24.6 | 29.5 | – | – | – | 31.1 | 51.5 | – | – | – | –
12 | Cc1cc(O)cc(C)c1O | 8.3 | 3.6 | 15.4 | – | – | – | 3.6 | 7.8 | 2.1 | – | – | –
13 | CC1=CC(=O)C(C(C)C)=CC1=O [THYMOQUINONE] | 11.6 | 7.9 | 25 | 468 (≈ 2.85 mM) | – | – | 7.8 | 17.8 | – | – | – | 1.2
14 | CC1=C(Br)C(=O)C(C(C)C)=C(Br)C1=O [Dibromothymoquinone] | 3.6 | 4.9 | 30 | – | – | – | 5.3 | 7.3 | 1.5 | – | – | –

The next lines start with results.

Row | IC50 [1] [µM] | IC50 [2] [µM] | IC50 [5] [µM] | solubility at 24 h [7] [µg/mL] | IC50 [9] [µM] | IC50 [10] [µM] | SMILES | IC50 [3] [µM] | IC50 [4] [µM] | selectivity ratio [6] | IC50 [8] [µM] | IC50 [11] [µM] | IC50 [12] [µM]
15 | 5.2 | 3.2 | 10.4 | 5040 (≈ 37 mM) | – | – | CC1=CC(=O)C=C(C)C1=O | 2.9 | 5.3 | 1.7 | – | – | –
16 | 12.9 | 14 | 52.7 | – | – | – | CNC1=C(C)C(=O)C=C(C(C)C)C1=O | 7.3 | 36.8 | 5 | – | – | –
17 | 6 | 4.5 | 16.2 | – | – | – | CC1=C(Cl)C(=O)C(C(C)(C)C)=C(Cl)C1=O | 4.2 | 3.1 | < 1 | – | – | –
18 | 16 | 12.6 | 11.1 | – | – | – | CCNC1=C(C)C(=O)C=C(C(C)C)C1=O | 9.6 | 30.3 | 3.1 | – | – | –
19 | 54.2 | 36.1 | 78.8 | – | – | – | CCC(C)(C)C1=CC(=O)C(C(C)(C)CC)=CC1=O | 48.8 | > 200 | > 5 | – | – | –
20 | 35.1 | 19.9 | 19.3 | – | – | – | CC1=C(N)C(=O)C(C(C)C)=CC1=O | 19.3 | 139 | 7.1 | – | – | –
21 | 13.5 | 7.5 | 19.7 | – | – | – | CC1=CC(=O)C(C(C)(C)C)=CC1=O | 7.9 | 55.8 | 7.5 | – | – | –
22 | 5.6 | 6.2 | 9.9 | 8320 (≈ 50.4 mM) | – | – | CC1=CC(=O)C(N(C)C)=CC1=O | 4.7 | 7.9 | 1.7 | – | – | –
23 | 35.6 | 16.7 | 191 | – | – | – | CC1=C(N(C)C)C(=O)C=CC1=O | 20.5 | 28.2 | 1.3 | – | – | –
